Measurements pooled from the literature.
Cell line: A549
Effect on: cell growth or viability

O=C(N/N=C1\C(=O)N(Cc2ccccc2)c2ccc(F)cc21)c1cc2ccccc2[nH]1 — IC50: 1.41 µM
CC[C@@]1(O)C(=O)OCc2c1cc1n(c2=O)Cc2cc3cc4c(cc3nc2-1)OCO4 — IC50 (MTT; 72 h): 0.029 µM
COc1ccc2c(c1)[nH]c1c(C)nccc12 — IC50 (MTT; 72 h): 19.4 µM
O=C(N/N=C1\C(=O)N(Cc2ccccc2)c2ccc(Cl)cc21)c1cc2ccccc2[nH]1 — IC50 (72 h): 1.33 µM
Nc1cc(Br)c(Br)cc1N — IC50 (72 h): 75 µM
COc1c2c(cc3c1OCO3)[C@]13C=C[C@H](OC)C[C@@H]1[N@](C2)C[C@H]3OC(=O)c1ccoc1 — IC50 (WST-1): > 10 µM
CCCCCCCC(=O)SCC/C=C/[C@@H]1CC(=O)NCc2nc(cs2)C2=N[C@@](C)(CS2)C(=O)N[C@@H](C(C)C)C(=O)O1 — IC50 (resazurin; 48 h): 0.0038 µM
O=C(N/N=C1\C(=O)N(Cc2ccccc2)c2ccc(Br)cc21)c1cc2ccccc2[nH]1 — IC50: 0.65 µM
CC[C@@]1(OC(=O)Cc2c(C)n(C(=O)c3ccc(Cl)cc3)c3ccc(OC)cc23)C(=O)OCc2c1cc1n(c2=O)Cc2cc3cc4c(cc3nc2-1)OCO4 — IC50 (MTT): 0.263 µM
CC1=C(O)C(=O)C=C2C1=CC=C1[C@@]2(C)CC[C@@]2(C)[C@@H]3C[C@](C)(C(=O)OCCCn4cc(C=O)c5ccccc54)CC[C@]3(C)CC[C@]12C — IC50 (MTT; 48 h): 7.83 µM
C=CCc1cc(OC)c2c(c1)OCO2 — IC50 (SRB): 359 µM
CC[C@@]1(OC(=O)C(C)c2ccc(CC(C)C)cc2)C(=O)OCc2c1cc1n(c2=O)Cc2cc3cc4c(cc3nc2-1)OCO4 (stereo partly shown) — IC50 (MTT): > 5 µM
N.N.[Cl][Pt][Cl] — IC50 (MTT; 24 h): 5.35 µM
CC[C@@]1(OC(=O)[C@@H](N)C(C)C)C(=O)OCc2c1cc1n(c2=O)Cc2cc3cc4c(cc3nc2-1)OCO4 — IC50 (MTT): 0.089 µM
COc1c2c(cc3c1OCO3)[C@]13C=C[C@H](OC)C[C@@H]1[N@](C2)C[C@H]3OC(=O)c1ccco1 — IC50 (WST-1): > 10 µM
CC[C@@]1(OC(=O)[C@@H](N)CCCCN)C(=O)OCc2c1cc1n(c2=O)Cc2cc3cc4c(cc3nc2-1)OCO4 — IC50 (MTT): 0.088 µM
N.N.[Cl][Pt][Cl] — IC50 (resazurin; 72 h): 3.4 µM
CC[C@H](C)[C@H](N)C(=O)O[C@]1(CC)C(=O)OCc2c1cc1n(c2=O)Cc2cc3cc4c(cc3nc2-1)OCO4 — IC50 (MTT): 0.077 µM
Cc1ccc(CN2C(=O)/C(=N\NC(=O)c3cc4ccccc4[nH]3)c3ccccc32)cc1 — IC50: 0.64 µM
